Experimental data published in ChEMBL document CHEMBL5033992, “Discovery and Synthesis of a Pyrimidine-Based Aurora Kinase Inhibitor to Reduce Levels of MYC Oncoproteins” (J Med Chem, 2021).
pIC50: −log10 of the molar value. Blank lines part the entries; values can stand above or below the compound they belong to. Calls of active or inactive are those of the source. The calls are words filed in the database; no cut-off is given here.

Experiments:
NCI-H446 [1] = assay: Effect on cMYC protein expression level in human NCI-H446 cells xenografted in athymic nu/nu nude mouse at 100 mg/kg, po measured upto 24 hrs by western blot analysis relative to control; conditions: time hrs <=24
[2] = Toxicity in athymic nu/nu nude mouse xenografted with NCI-H446 cells assessed as reduction in body weight at 50 to 100 mg/kg, po administered at 5 on-2-off for 2 to 4 weeks relative to control; assay type: organism-based; design: scale not given: the % may be the effect or the level left; conditions: in vivo, dose lower 50 mg/kg, time lower 2 weeks, dose upper 100 mg/kg, time upper 4 weeks
Outline: (§1)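 Male athymic nu/nu mice, 6 weeks old, inoculated subcutaneously with 1 × 10⁶ NCI-H446 cells in saline with 50% Matrigel. Dosing IV or oral, vehicle 5% dimethylacetamide/95% PEG400, on a 5-on-2-off schedule for 2–4 weeks once tumors reached ≥200 mm³. Caliper volume = length × width²/2; tumors and body weight measured at least twice weekly. ANOVA with Student–Newman–Keuls, P < 0.05.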

[3] = Tmax in ICR mouse at 10 mg/kg, po measured up to 24 hrs by LC-MS/MS analysis; assay type: ADME, organism-based; conditions: in vivo
[4] = Clearance in ICR mouse at 2 mg/kg, iv measured up to 24 hrs by LC-MS/MS analysis; assay type: ADME, organism-based; conditions: in vivo
[5] = Half life in ICR mouse at 10 mg/kg, po measured up to 24 hrs by LC-MS/MS analysis; assay type: ADME, organism-based; conditions: in vivo
[6] = Inhibition of Histone H3 phosphorylation in human NCI-H446 cells xenografted in assessed as reduction in phosphorylation at Ser 10 residue at 100 mg/kg, po measured upto 8 hrs by western blot analysis relative to control
[7] = Half life in ICR mouse at 2 mg/kg, iv measured up to 24 hrs by LC-MS/MS analysis; assay type: ADME, organism-based; conditions: in vivo
[8] = Volume of distribution at steady state in ICR mouse at 2 mg/kg, iv measured up to 24 hrs by LC-MS/MS analysis; assay type: ADME, organism-based; conditions: in vivo, read-out: Vdss
[9] = AUC (0 to inf) in ICR mouse at 10 mg/kg, po measured up to 24 hrs by LC-MS/MS analysis; assay type: ADME, organism-based; design: route oral, dose 10 mg/kg, time <=24; conditions: in vivo
NCI-H446 [10] = assay: Anti-tumor activity against human NCI-H446 cells xenografted in athymic nu/nu nude mouse assessed as reduction in tumor volume at 50 to 100 mg/kg, po administered at 5 on-2-off for 2 to 4 weeks; assay type: functional, organism-based; conditions: dose 50-100 mg/kg, time 2-4 weeks
Outline: as §1

NCI-H446 [11] = assay: Induction of apoptosis in human NCI-H446 cells xenografted in athymic nu/nu nude mouse assessed as increase in cleaved PARP1 protein expression level at 100 mg/kg, po measured up to 24 hrs by Western blot analysis; conditions: time hrs <=24
[12] = Cmax in ICR mouse at 10 mg/kg, po measured up to 24 hrs by LC-MS/MS analysis; assay type: ADME, organism-based; design: route oral, dose 10 mg/kg, time <=24; conditions: in vivo
[13] = AUC (0 to inf) in ICR mouse at 2 mg/kg, iv measured up to 24 hrs by LC-MS/MS analysis; assay type: ADME, organism-based; design: route intravenous, dose 2 mg/kg, time <=24; conditions: ICR, in vivo
[14] = Toxicity in athymic nu/nu nude mouse xenografted with NCI-H446 cells assessed as reduction in body weight 50 mg/kg, po administered at 5 on-2-off for 3 weeks and further dosed 100 mg/kg, po for 4 th week relative to control; assay type: organism-based; design: scale not given: the % may be the effect or the level left; conditions: in vivo, 672 h, at 50 to 100 mg/kg, dose 50-100 mg/kg, time 4 weeks
Outline: as §1

NCI-H446 [15] = assay: Anti-tumor activity against human NCI-H446 cells xenografted in athymic nu/nu nude mouse assessed as reduction in tumor volume at 50 mg/kg, po administered at 5 on-2-off for 3 weeks and further dosed 100 mg/kg, po for 4 th week relative to control; assay type: functional, organism-based; conditions: time 4.0 weeks
Outline: as §1

NCI-H446 [16] = assay: Induction of apoptosis in human NCI-H446 cells xenografted in athymic nu/nu nude mouse assessed as increase in cleaved CASP3 protein expression level at 100 mg/kg, po measured up to 24 hrs by IHC analysis; conditions: time hrs <=24
SK-N-BE(2) [17] = assay: Down regulation of Cyclin B1 expression in human SKNBE2 cells at 50 to 1000 nM after 24 hrs by Western blot analysis; assay type: functional, cell-based; conditions: dose 50-1000 nM
Outline: (§2)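 Cells treated with compound at various concentrations for 24 h, then washed in PBS, lysed in Laemmli buffer and boiled 10 min. Lysates run on SDS-PAGE, transferred to PVDF and probed with antibodies, then AP- or HRP-conjugated secondaries with chemiluminescent detection. Loading control β-actin. NCI-H82 grown in RPMI1640 and SK-N-BE(2) in MEM, each with 10% FBS. Relative levels quantified from triplicate experiments.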

[18] = biological target: T1, Aurora kinase A (Homo sapiens) (UniProt O14965); conditions: SKNBE2, dose 50-1000 nM, time 24.0 hrs
T1 sequence (whole entry): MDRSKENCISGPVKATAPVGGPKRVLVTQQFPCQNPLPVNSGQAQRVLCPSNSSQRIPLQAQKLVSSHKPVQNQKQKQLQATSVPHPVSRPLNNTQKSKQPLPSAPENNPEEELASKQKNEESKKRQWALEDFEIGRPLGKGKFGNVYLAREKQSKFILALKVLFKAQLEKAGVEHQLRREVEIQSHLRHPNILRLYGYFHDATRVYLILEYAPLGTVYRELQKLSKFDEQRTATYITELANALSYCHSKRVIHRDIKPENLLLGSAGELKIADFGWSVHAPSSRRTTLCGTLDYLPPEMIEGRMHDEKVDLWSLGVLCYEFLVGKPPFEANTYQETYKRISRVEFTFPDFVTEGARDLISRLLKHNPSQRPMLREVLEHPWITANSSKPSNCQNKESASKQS

[19] = biological target: Aurora kinase B (Homo sapiens) (UniProt Q96GD4); assay: Inhibition of Aurora B phosphorylation in human NCI-H82 cells assessed as reduction in phosphorylation at Thr 232 residue at 50 to 1000 nM after 24 hrs by Western blot analysis; assay type: cell-based; conditions: dose 50-1000 nM
Outline: as §2

NCI-H526 = assay: Growth inhibition of human NCI-H526 cells assessed as reduction in cell viability after 72 hrs by PrestoBlue Cell Viability assay; assay type: functional, cell-based; conditions: NCI-H526, 72 h
Outline: (§3)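 Cells seeded at 5000–10,000 per well; after 24 h, treated with an eight-point titration from 0 to 10 μM in triplicate. After 72 h exposure, viability read by PrestoBlue fluorescence, and IC50 computed from the titration. SCLC lines grown in RPMI1640 and SK-N-BE(2) in MEM, each with 10% FBS.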

SKNBE2 = assay: Inhibition of Histone H3 phosphorylation in human SKNBE2cells assessed as reduction in phosphorylation at Ser 10 residue at 50 to 1000 nM after 24 hrs by Western blot analysis; conditions: dose 50-1000 nM
Outline: as §2

NCI-H82 [20] = assay: Inhibition of Histone H3 phosphorylation in human NCI-H82 cells assessed as reduction in phosphorylation at Ser 10 residue at 50 to 1000 nM after 24 hrs by Western blot analysis; assay type: cell-based; conditions: dose 50-1000 nM
Outline: as §2

NCI-H82 [21] = assay: Induction of cell cycle arrest in human NCI-H82 cells at 1 uM after 24 hrs by Propidium iodide staining based flow cytometric analysis; assay type: functional
NCI-H209 = assay: Growth inhibition of human NCI-H209 cells assessed as reduction in cell viability after 72 hrs by PrestoBlue Cell Viability assay; assay type: functional, cell-based; conditions: NCI-H209, 72 h
Outline: as §3

[22] = Toxicity in athymic nu/nu nude mouse xenografted with NCI-H446 cells assessed as reduction in body weight at 50 mg/kg, iv administered at 5 on-2-off for 2 to 4 weeks relative to control; assay type: organism-based; design: scale not given: the % may be the effect or the level left; conditions: in vivo, time 2-4 weeks
Outline: as §1

NCI-H82 [23] = assay: Down regulation of cMYC protein expression level in human NCI-H82 cells at 1 uM incubated for 2 to 4 hrs in presence of MG132 by Western blot analysis; assay type: functional, cell-based; conditions: time 2-4 hrs
SK-N-BE(2) [24] = assay: Growth inhibition of human SKNBE2 cells assessed as reduction in cell viability after 24 hrs by PrestoBlue Cell Viability assay; conditions: SKNBE2, 24 h
[25] = biological target: T1, Aurora kinase A (Homo sapiens); conditions: NCI-H82, dose 50-1000 nM, time 24.0 hrs
NCI-H82 [26] = assay: Down regulation of Cyclin B1 expression in human NCI-H82 cells at 50 to 1000 nM after 24 hrs by Western blot analysis; assay type: functional, cell-based; conditions: dose 50-1000 nM
Outline: as §2

[27] = Growth inhibition of human NCI-H841 cells assessed as reduction in cell viability after 72 hrs by PrestoBlue Cell Viability assay; assay type: functional, cell-based; conditions: NCI-H841, 72 h
Outline: as §3

[28] = Oral bioavailability in ICR mouse at 10 mg/kg measured up to 24 hrs by LC-MS/MS analysis; assay type: ADME, organism-based; conditions: in vivo
[29] = biological target: Aurora kinase B (Homo sapiens) (UniProt Q96GD4); assay: Inhibition of Aurora B phosphorylation in human SKNBE2 cells assessed as reduction in phosphorylation at Thr 232 residue at 50 to 1000 nM after 24 hrs by Western blot analysis; assay type: cell-based; conditions: dose 50-1000 nM
Outline: as §2

Sequence of Aurora kinase B (Homo sapiens) (Q96GD4 whole entry): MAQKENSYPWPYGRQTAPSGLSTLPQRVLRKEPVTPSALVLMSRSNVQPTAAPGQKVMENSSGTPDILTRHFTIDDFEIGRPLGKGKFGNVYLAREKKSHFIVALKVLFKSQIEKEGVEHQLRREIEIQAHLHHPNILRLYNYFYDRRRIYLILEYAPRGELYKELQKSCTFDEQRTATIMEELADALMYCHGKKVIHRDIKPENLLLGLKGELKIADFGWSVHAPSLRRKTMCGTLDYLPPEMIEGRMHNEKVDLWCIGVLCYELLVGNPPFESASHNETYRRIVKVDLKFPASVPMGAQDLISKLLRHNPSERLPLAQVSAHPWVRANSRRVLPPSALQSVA

Tmax [3]: 0.3 h | clearance [4]: 21.3 mL/min/kg | half-life [5]: 2.7 h | half-life [7]: 4.8 h | Vd [8]: 3.4 L/kg | AUC(0-inf) [9]: 4400 ng·h/mL | Cmax [12]: 2080 ng/mL | AUC(0-inf) [13]: 1410 ng·h/mL
Structure (SMILES): CCC(=O)n1nc(C)cc1Nc1cc(N2CCN(CC)CC2)nc(N[C@H]2CCN(C(=O)c3ccc(Cl)cc3F)C2)n1
Activity (NCI-H446 [1]): Active | Activity [2]: < 5% | inhibition in vivo at 100 mg/kg [6]: > 90% | Activity (NCI-H446 [10]): Dose-Dependent Effect | Activity (NCI-H446 [11]): Active | Activity [14]: < 5% | Activity (NCI-H446 [15]): Active | Activity (NCI-H446 [16]): Active

inhibition [18]: Dose-Dependent Effect | Tmax [3]: 1 h | clearance [4]: 53.7 mL/min/kg | inhibition [19]: Dose-Dependent Effect | pIC50 (NCI-H526): > 7.00 | half-life [5]: 1.6 h | pIC50 (NCI-H209): 7.68 | half-life [7]: 4 h | Vd [8]: 11.3 L/kg | AUC(0-inf) [9]: 533 ng·h/mL | pIC50 (SK-N-BE(2) [24]): 9.00 | inhibition [25]: Dose-Dependent Effect | bioavailability [28]: 16.8% | Cmax [12]: 395 ng/mL | AUC(0-inf) [13]: 703 ng·h/mL | inhibition [29]: Dose-Dependent Effect
Structure (SMILES): CCN1CCN(c2cc(Nc3cc(C)[nH]n3)nc(N[C@H]3CCN(C(=O)c4ccc(Cl)cc4F)C3)n2)CC1
Activity (SK-N-BE(2) [17]): Active | inhibition (SKNBE2): Active | inhibition (NCI-H82 [20]): Active | Activity (NCI-H82 [21]): Active | Activity [22]: < 5% | Activity (NCI-H82 [23]): inactive | Activity (NCI-H82 [26]): Active | pIC50 [27]: 5.68
